In article PMC8694313 (RSC Advances, 2021):
Converted amounts (≈) assume the structure as drawn.

Tests used:
RAW 264.7 cells [1] = assay: Nitrite; assay type: cell-based, murine; settings: RAW 264.7, 100 μM and 200 μM pre-treatment; Fig. 5
Summary of the method: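 RAW 264.7 cells (1 × 10^6) seeded in flasks and left to adhere overnight. Pretreated 1 h with test compound (100 or 200 μM), then 100 μM LPS for 24 h at 37 °C, 5% CO2. Supernatant mixed with an equal volume of Griess reagent (0.1% naphthylethylenediamine and 1% sulfanilamide, 1:1, in 5% phosphoric acid) for 10 min in the dark at room temperature; A540 read. Nitrite quantified from a NaNO2 standard curve (0.1–6.25 μM), expressed as μmol NO2−/mg protein. Triplicates.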

Escherichia coli = assay: In vitro antibacterial MIC determination; assay type: cell-based
Summary of the method: (§1)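 Bacteria grown on nutrient agar, subcultured to log phase in nutrient broth, then diluted in sterile saline to about 10^5–10^6 CFU mL−1. Test compounds diluted in acetone, DMSO or diethyl ether (ether preferred). Saturated disks placed on spread-plated inoculum and incubated at 37 °C for 24 h. MIC determined across different compound concentrations, with streptomycin as standard.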

RAW 264.7 cells [2] = assay: MTT assay, LPS-induced inflammation in RAW 264.7; assay type: cell-based, murine; settings: RAW 264.7, pre-treatment 100 μM and 200 μM, then LPS; Fig. 4
Summary of the method: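 Mouse RAW 264.7 macrophages kept in high-glucose DMEM with 10% heat-inactivated FBS and 1% penicillin–streptomycin at 37 °C, 5% CO2. Cells seeded at 5 × 10^5 cells per mL, pretreated 1 h with test compound (100 or 200 μM), then stimulated with […] for 24 h. Medium replaced; 0.5 mg mL−1 MTT for 3 h; formazan dissolved in DMSO; OD read at 540 nm. Percent inflammation derived by subtracting percent viability relative to control.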

COX-2 = biological target: T1, COX-2 (Ovis aries, UniProt P79208); assay: Colorimetric COX; assay type: biochemical, ovine; settings: read-out: % inhibition of COX, COX-2
T1 sequence (P79208 17-603): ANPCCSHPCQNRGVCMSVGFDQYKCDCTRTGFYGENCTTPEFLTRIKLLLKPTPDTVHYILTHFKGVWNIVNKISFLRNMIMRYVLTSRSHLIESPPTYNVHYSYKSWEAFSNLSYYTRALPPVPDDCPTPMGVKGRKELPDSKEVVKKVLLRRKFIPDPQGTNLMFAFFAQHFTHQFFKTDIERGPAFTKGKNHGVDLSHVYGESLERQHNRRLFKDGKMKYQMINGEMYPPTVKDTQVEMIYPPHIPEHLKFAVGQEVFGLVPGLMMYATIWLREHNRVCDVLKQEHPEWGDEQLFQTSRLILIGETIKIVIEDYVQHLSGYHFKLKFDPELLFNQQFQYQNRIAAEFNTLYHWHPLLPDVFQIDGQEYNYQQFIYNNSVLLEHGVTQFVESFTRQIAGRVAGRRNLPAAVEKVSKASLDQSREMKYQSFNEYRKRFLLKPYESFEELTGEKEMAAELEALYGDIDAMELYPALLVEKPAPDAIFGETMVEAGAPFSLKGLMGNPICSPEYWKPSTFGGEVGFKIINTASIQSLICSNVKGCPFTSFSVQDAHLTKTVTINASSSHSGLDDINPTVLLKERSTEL

Aspergillus niger = assay: In vitro antifungal MIC, poison plate technique; assay type: cell-based
Staphylococcus aureus = assay: In vitro antibacterial MIC determination; assay type: cell-based
Summary of the method: as §1

Aspergillus flavus = assay: In vitro antifungal MIC, poison plate technique; assay type: cell-based
COX-1 = biological target: T2, COX-1 (Ovis aries, UniProt P05979); assay: Colorimetric COX; assay type: biochemical, ovine; settings: read-out: % inhibition of COX, COX-1
T2 sequence (P05979 25-600): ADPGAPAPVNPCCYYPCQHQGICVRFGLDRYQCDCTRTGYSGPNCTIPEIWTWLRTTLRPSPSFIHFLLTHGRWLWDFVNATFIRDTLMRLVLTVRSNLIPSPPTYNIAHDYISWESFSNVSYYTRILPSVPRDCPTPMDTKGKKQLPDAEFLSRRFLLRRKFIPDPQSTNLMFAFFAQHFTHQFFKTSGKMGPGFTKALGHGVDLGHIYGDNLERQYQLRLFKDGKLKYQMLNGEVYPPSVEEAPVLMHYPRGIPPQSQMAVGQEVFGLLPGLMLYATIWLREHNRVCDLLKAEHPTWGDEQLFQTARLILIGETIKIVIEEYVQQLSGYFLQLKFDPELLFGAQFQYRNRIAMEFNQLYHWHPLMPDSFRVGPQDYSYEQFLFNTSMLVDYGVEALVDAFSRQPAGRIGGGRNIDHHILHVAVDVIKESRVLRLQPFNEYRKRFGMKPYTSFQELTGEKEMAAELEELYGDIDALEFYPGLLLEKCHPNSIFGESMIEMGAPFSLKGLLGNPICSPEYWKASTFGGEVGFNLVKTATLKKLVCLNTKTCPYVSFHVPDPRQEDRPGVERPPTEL

Pseudomonas aeruginosa = assay: In vitro antibacterial MIC determination; assay type: cell-based
Summary of the method: as §1

[3] = tested on: carrageenan-induced paw edema; assay: Carrageenan induced hind paw edema assay; assay type: in vivo; settings: rat, 100 mg kg^−1 p.o., mean ± SEM
Summary of the method: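 Rats, six per group, acclimatized one week (25 ± 2 °C, 12 h light/dark, standard pellets, water ad libitum). […] Paw volume measured by plethysmometer displacement to the lateral malleolus at 1, 3 and 6 h. Mean ± SEM.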

Bacillus subtillis = assay: In vitro antibacterial MIC determination; assay type: cell-based
Summary of the method: as §1

Rhizopus arrhizus = assay: In vitro antifungal MIC, poison plate technique; assay type: cell-based
[4] = tested on: cotton pellet induced granuloma; assay: Cotton pellets induced granuloma assay; assay type: in vivo; settings: rat, 100 mg kg^−1 p.o. for 8 d, mean ± SEM
Summary of the method: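 Two sterile 10 mg cotton pellets implanted ventrally in rats, six per group. […] On day 9 rats were killed under excess ether. Pellets were freed of tissue and weighed wet, then dried at 55 °C for 6 h or to constant weight. Granuloma equals dry weight minus cotton weight. Mean ± SEM.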

Row | SMILES | inhibition of LPS-induced NO production (RAW 264.7 cells [1]) | MIC (Escherichia coli) [µg/mL] | anti-inflammatory activity against LPS induced cell death / inflammation (MTT) (RAW 264.7 cells [2]) | inhibition at 100 µM (COX-2) [%] | inhibition at 200 µM (COX-2) [%] | MIC (Aspergillus niger) [µg/mL] | MIC (Staphylococcus aureus) [µg/mL] | MIC (Aspergillus flavus) [µg/mL] | inhibition at 100 µM (COX-1) [%] | inhibition at 200 µM (COX-1) [%] | MIC (Pseudomonas aeruginosa) [µg/mL] | Paw volume ([3]; 1 h after carrageenan) [mL] | Paw volume ([3]; 3 h after carrageenan) [mL] | Paw volume ([3]; 6 h after carrageenan) [mL] | MIC (Bacillus subtillis) [µg/mL] | MIC (Rhizopus arrhizus) [µg/mL] | Weight, Dry (cotton pellet) [4] [mg] | Weight, Wet (cotton pellet) [4] [mg]
1 | O=S(=O)(NC[C@@H](O)[C@@H]1CCc2cc(F)ccc2O1)c1ccc(Br)cc1 [Compound 8b, 4-Bromo-N-((R)-2-((S)-6-fluorochroman-2-yl)-2-hydroxyethyl)benzenesulfonamide] | strong inhibition | 12.7 ± 0.87 (≈ 29.5 µM) | strong anti-inflammatory activity | 34.4 ± 0.66 | 60.04 ± 0.24 | 20.4 ± 0.87 (≈ 47.4 µM) | 17.9 ± 0.61 (≈ 41.6 µM) | 17.81 ± 0.16 (≈ 41.4 µM) | 46.1 ± 0.22 | 68.78 ± 0.43 | 22.4 ± 0.4 (≈ 52.1 µM) | 0.52 ± 0.18 | 0.80 ± 0.38 | 1.06 ± 0.27 | 15.08 ± 0.08 (≈ 35 µM) | 20.2 ± 0.65 (≈ 47 µM) | 84.10 ± 1.67 | 182.50 ± 1.77
2 | O=S(=O)(NC[C@@H](O)[C@@H]1CCc2cc(F)ccc2O1)c1ccc(F)cc1F [Compound 8f, N-((R)-2-((S)-6-Fluorochroman-2-yl)-2-hydroxyethyl)-2,4-difluorobenzenesulfonamide] | strong inhibition | 24.1 ± 1.02 (≈ 62.1 µM) | strong anti-inflammatory activity | 28.7 ± 0.07 | 52.1 ± 0.78 | 15.7 ± 0.69 (≈ 40.4 µM) | 19.9 ± 0.66 (≈ 51.3 µM) | 16.2 ± 0.82 (≈ 41.8 µM) | 33.9 ± 1.06 | 73.85 ± 0.54 | 26.8 ± 0.55 (≈ 69.3 µM) | 0.62 ± 0.10 | 0.86 ± 0.32 | 1.10 ± 0.13 | 16.2 ± 0.94 (≈ 41.9 µM) | 19 ± 0.2 (≈ 49.2 µM) | 70.66 ± 2.33 | 139.82 ± 2.42
